# Laboratory results as given in ChEMBL document CHEMBL1152476, “Synthesis and in vitro cytotoxicity of 9-anilinoacridines bearing N-mustard residue on both anilino and acridine rings” (Eur J Med Chem, 2009).
# Columns and labels:
# [1] = Solubility in Tween 80; assay type: physicochemical
# [2] = Solubility in normal saline; assay type: physicochemical; settings: buffer
# [3] = Solubility in dimethyl sulfoxide; assay type: physicochemical
# CCRF-CEM [4] = assay: Cytotoxicity against human CCRF-CEM cells after 72 hrs by XTT-tetrazolium assay; assay type: functional, cell-based
# How it was run: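 CCRF-CEM human T-cell acute lymphocytic leukemia cells exposed for 72 h to six or seven concentrations per compound. Phenazine methosulfate–XTT was then added for 6 h at 37 °C, and absorbance was read at 450 and 630 nm. IC50 was derived from the dose–effect relationship by median–effect plot analysis.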
# CCRF-CEM [5] = assay: Antitumor activity in human CCRF-CEM cells xenografted mouse at 2 mg/kg, iv qd for 3 days; assay type: functional, organism-based; design: dose 2 mg/kg
# How it was run: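 Mice received intravenous injection at 2 mg/kg, once daily ×3 (QD×3), in a DMSO/Tween 80/normal saline vehicle.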
# CCRF-CEM [6] = assay: Ratio of AHMA IC50 to compound IC50 against human CCRF-CEM cells; assay type: functional
# How it was run: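 Ratio of AHMA IC50 to test compound IC50, both from the same 72 h CCRF-CEM XTT assay. Six or seven concentrations per drug were tested, and each IC50 came from a median–effect analysis of the dose–effect relationship.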
Structure (SMILES),solubility [1],solubility [2],solubility [3],IC50 (CCRF-CEM [4]) [nM],Activity (CCRF-CEM [5]),Ratio IC50 (CCRF-CEM [6])
ClCCN(CCCl)CCCCOc1cccc(Nc2c3ccccc3nc3ccccc23)c1,Insoluble,Insoluble,Insoluble,392,Toxic,30
COc1cc(N)cc(Nc2c3ccccc3nc3c(OCCCCN(CCCl)CCCl)cccc23)c1,Insoluble,Insoluble,Insoluble,–,Toxic,30
ClCCN(CCCl)CCOc1cccc(Nc2c3ccccc3nc3c(OCCN(CCCl)CCCl)cccc23)c1,Insoluble,Insoluble,Insoluble,17,Toxic,30
ClCCN(CCCl)CCOc1cccc(Nc2c3ccccc3nc3ccccc23)c1,Insoluble,Insoluble,Insoluble,86,Toxic,30
ClCCN(CCCl)CCCCOc1cccc2c(Nc3ccc(OCCN(CCCl)CCCl)cc3)c3ccccc3nc12,Insoluble,Insoluble,Insoluble,1.3,Toxic,30
ClCCN(CCCl)CCOc1ccc(Nc2c3ccccc3nc3c(OCCN(CCCl)CCCl)cccc23)cc1,Insoluble,Insoluble,Insoluble,14.2,Toxic,30
ClCCN(CCCl)CCCCOc1cccc(Nc2c3ccccc3nc3c(OCCN(CCCl)CCCl)cccc23)c1,Insoluble,Insoluble,Insoluble,6,Toxic,30
ClCCN(CCCl)CCCCOc1ccc(Nc2c3ccccc3nc3c(OCCN(CCCl)CCCl)cccc23)cc1,Insoluble,Insoluble,Insoluble,21,Toxic,30
COc1cc(N)cc(Nc2c3ccccc3nc3c(OCCN(CCCl)CCCl)cccc23)c1,Insoluble,Insoluble,Insoluble,6.7,Toxic,30
ClCCN(CCCl)CCCCOc1ccc(Nc2c3ccccc3nc3ccccc23)cc1,Insoluble,Insoluble,Insoluble,56,Toxic,30
ClCCN(CCCl)CCOc1ccc(Nc2c3ccccc3nc3ccccc23)cc1,Insoluble,Insoluble,Insoluble,–,Toxic,30
CC(=O)O[C@H]1C(=O)[C@@]2(C)[C@H]([C@H](OC(=O)c3ccccc3)[C@]3(O)C[C@H](OC(=O)[C@H](O)[C@@H](NC(=O)c4ccccc4)c4ccccc4)C(C)=C1C3(C)C)[C@]1(OC(C)=O)CO[C@@H]1C[C@@H]2O,–,–,–,–,Toxic,–
